Measurements: ChEMBL document CHEMBL4304784, “Discovery of new potent dual sigma receptor/GluN2b ligands with antioxidant property as neuroprotective agents” (Eur J Med Chem, 2019)
≈ marks a conversion by molar mass, not a printed value.

Tests used:
[1] = Cytotoxicity against human HeLa cells assessed as cell viability at 100 uM incubated for 48 hrs by MTT assay relative to control; format: cell-based; conditions: read-out: Activity
How it was run: (§1)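 Cells kept in DMEM Glutamax with 10% FBS and antibiotic/antimycotic at 37 °C, 5% CO2. Plated at 2x10^3 cells/well 24 h before dosing. Compounds taken from DMSO and diluted in medium, final DMSO ≤1.0%. Exposure 48 h, then MTT added for 4 h at 37 °C. Read as A595 minus A655. Triplicates, at least three independent experiments, mean ± SEM.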

[2] = Antioxidant activity assessed as ABTS radical scavenging activity incubated for 40 mins; format: functional
How it was run: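 Test compound at 0.05, 0.1, 0.2 and 0.4 mg/mL (200 µL) added to 1.8 mL ethanolic ABTS 7mM. Incubated 40 min at room temperature, absorbance read at 735 nm against ABTS solution. Percent inhibition computed from absorbances and used to derive IC50. Triplicate, mean ± SEM; ascorbic acid as reference.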

[3] = target: T1, Glutamate NMDA receptor; GRIN1/GRIN2B (Homo sapiens, UniProt Q05586+Q13224); assay: Displacement of [3H]ifenprodil from GluN1a/GluN2B (unknown origin) expressed in mouse L(tk-) cell membranes after 120 mins by solid scintillation counting method
How it was run: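 Membranes (about 20 μg protein) from mouse L(tk-) cells stably carrying GluN1a/GluN2B, induced with 4 μM dexamethasone and 4 μM ketamine for 24 h. Incubated with 5 nM [3H]ifenprodil in 5 mM TRIS/1 mM EDTA pH 7.5 at 37 °C, 120 min. Non-specific binding defined with 10 μM ifenprodil.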

SH-SY5Y = assay: Neuroprotective activity against H2O2-induced toxicity in human SH-SY5Y cells assessed as cell viability at 25 uM pretreated for 48 hrs followed by H2O2 challenge and measured after 4 hrs by MTT assay (reference value: 18 +/- 2.64%); format: functional; conditions: read-out: Activity
[4] = Cytotoxicity against human HeLa cells assessed as cell viability at 25 uM incubated for 48 hrs by MTT assay relative to control; format: cell-based; conditions: read-out: Activity; how it was run: as §1
[5] = Cytotoxicity against human HeLa cells assessed as decrease in cell viability incubated for 48 hrs by MTT assay; format: cell-based; conditions: read-out: LD50
How it was run: (§2)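 Cells kept in DMEM Glutamax with 10% FBS and antibiotic/antimycotic at 37 °C, 5% CO2. Seeded 24 h before dosing (SH-SY5Y at 2x10^3 cells/well). Compounds in DMSO serially diluted in medium, final DMSO 1.0%, exposure 48 h. MTT added for 4 h at 37 °C, read A595 minus A655. LD50 from linear regression of dose-log response curves; triplicates, three experiments, mean ± SEM.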

[6] = Cytotoxicity against human Hep3B cells assessed as cell viability at 50 uM incubated for 48 hrs by MTT assay relative to control; format: cell-based, Hep 3B2; conditions: read-out: Activity; how it was run: as §1
[7] = target: T2, Sigma intracellular receptor 2 (Rattus norvegicus, UniProt Q5U3Y7); assay: Displacement of [3H]-di-o-tolylguanidine from sigma2 receptor in rat liver membranes in the presence of sigma1 receptor ligand (+)-pentazocine incubated for 120 mins by scintillation counting method; format: cell membranes
T2 sequence (Q5U3Y7 whole entry): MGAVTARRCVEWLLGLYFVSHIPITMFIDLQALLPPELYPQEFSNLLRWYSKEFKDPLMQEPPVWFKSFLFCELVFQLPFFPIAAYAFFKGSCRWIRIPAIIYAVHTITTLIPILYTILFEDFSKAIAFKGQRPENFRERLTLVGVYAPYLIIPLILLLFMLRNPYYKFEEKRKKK
How it was run: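 Rat liver membranes (about 100 µg protein) with 3 nM [3H]di-o-tolylguanidine in 50 mM TRIS pH 8.0 containing 500 nM (+)-pentazocine, at rt. Non-specific binding defined with 10 µM unlabeled DTG. Concentrations 10^-5 to 10^-10 M, in duplicate. 120 min, filtration, scintillation counting. Three independent experiments, mean ± SEM.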

[8] = Cytotoxicity against human Hep3B cells assessed as cell viability at 25 uM incubated for 48 hrs by MTT assay relative to control; format: cell-based, Hep 3B2; conditions: read-out: Activity; how it was run: as §1
[9] = Cytotoxicity against human SH-SY5Y cells assessed as cell viability at 25 uM incubated for 48 hrs by MTT assay (reference value: 100 +/- 12.00%); format: cell-based; conditions: read-out: Activity; how it was run: as §1
[10] = Cytotoxicity against human Hep3B cells assessed as cell viability at 100 uM incubated for 48 hrs by MTT assay relative to control; format: cell-based, Hep 3B2; conditions: read-out: Activity; how it was run: as §1
[11] = Cytotoxicity against human HeLa cells assessed as cell viability at 10 uM incubated for 48 hrs by MTT assay relative to control; format: cell-based; conditions: read-out: Activity; how it was run: as §1
[12] = Cytotoxicity against human SH-SY5Y cells assessed as cell viability at 10 uM incubated for 48 hrs by MTT assay (reference value: 100 +/- 12.00%); format: cell-based; conditions: read-out: Activity; how it was run: as §1
[13] = Cytotoxicity against human SH-SY5Y cells assessed as cell viability at 50 uM incubated for 48 hrs by MTT assay (reference value: 100 +/- 12.00%); format: cell-based; conditions: read-out: Activity; how it was run: as §1
[14] = Cytotoxicity against human SH-SY5Y cells assessed as cell viability at 100 uM incubated for 48 hrs by MTT assay (reference value: 100 +/- 12.00%); format: cell-based; conditions: read-out: Activity; how it was run: as §1
[15] = Cytotoxicity against human Hep3B cells assessed as decrease in cell viability incubated for 48 hrs by MTT assay; format: cell-based, Hep 3B2; conditions: read-out: LD50; how it was run: as §2
[16] = Cytotoxicity against human Hep3B cells assessed as cell viability at 10 uM incubated for 48 hrs by MTT assay relative to control; format: cell-based, Hep 3B2; conditions: read-out: Activity; how it was run: as §1
[17] = Selectivity ratio of Ki for sigma2 receptor in rat liver membranes to Ki for GluN1a/GluN2B (unknown origin) expressed in mouse L(tk-) cell membranes; format: cell-based
[18] = target: T1, Glutamate NMDA receptor; GRIN1/GRIN2B; assay: Potency index, ratio of ifenprodil Ki to test compound Ki for displacement of [3H]ifenprodil from GluN1a/GluN2B (unknown origin) expressed in mouse L(tk-) cell membranes
[19] = Selectivity ratio of Ki for sigma1 receptor in guinea pig brain membranes to Ki for sigma2 receptor in rat liver membranes; format: cell membranes
[20] = Antioxidant activity assessed as H2O2 radical scavenging activity; format: functional
How it was run: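 Compounds at 0.05, 0.1, 0.2 and 0.4 mg/mL in phosphate buffer pH 7.4. 0.353 mL of 4 mM H2O2 in phosphate buffer added to 2.0 mL of each solution, absorbance read at 239 nm. Percent inhibition calculated from absorbances relative to control. Triplicate, mean ± SEM.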

[21] = target: Sigma non-opioid intracellular receptor 1 (Cavia porcellus, UniProt Q60492); assay: Displacement of [3H]-(+)-pentazocine from sigma1 receptor in guinea pig brain cortex membranes incubated for 120 mins by solid scintillation counting method; format: cell membranes
How it was run: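 Guinea pig brain cortex membranes (about 100 µg protein) with 2 nM [3H]-(+)-pentazocine in 50 mM TRIS pH 7.4 at 37 °C. Non-specific binding defined with 10 µM unlabeled (+)-pentazocine. Six concentrations, 10^-5 to 10^-10 M, in duplicate. 120 min with shaking, filtration, solid scintillator counting.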

[22] = Cytotoxicity against human SH-SY5Y cells assessed as decrease in cell viability incubated for 48 hrs by MTT assay; format: cell-based; conditions: read-out: LD50; how it was run: as §2
[23] = Cytotoxicity against human HeLa cells assessed as cell viability at 50 uM incubated for 48 hrs by MTT assay relative to control; format: cell-based; conditions: read-out: Activity; how it was run: as §1

Sigma non-opioid intracellular receptor 1, sequence (Q60492 whole entry): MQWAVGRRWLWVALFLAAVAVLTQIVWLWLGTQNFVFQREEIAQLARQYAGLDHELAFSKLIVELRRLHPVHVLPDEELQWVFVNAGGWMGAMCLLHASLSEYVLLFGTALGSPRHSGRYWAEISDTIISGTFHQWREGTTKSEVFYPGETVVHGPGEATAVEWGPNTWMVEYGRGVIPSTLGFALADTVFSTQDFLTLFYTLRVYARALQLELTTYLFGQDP

Row | SMILES | viability at 48 h, 100 µM [1] [%] | IC50 [2] [µg/mL] | Ki [3] [µM] | viability at 25 µM (SH-SY5Y) [%] | viability at 48 h, 25 µM [4] [%] | CC50 at 48 h [5] [µM] | viability at 48 h, 50 µM [6] [%] | Ki [7] [µM] | viability at 48 h, 25 µM [8] [%] | viability at 48 h, 25 µM [9] [%] | viability at 48 h, 100 µM [10] [%] | viability at 48 h, 10 µM [11] [%] | viability at 48 h, 10 µM [12] [%] | viability at 48 h, 50 µM [13] [%] | viability at 48 h, 100 µM [14] [%] | CC50 at 48 h [15] [µM] | viability at 48 h, 10 µM [16] [%] | Ratio Ki [17] | Ratio Ki [19] | IC50 [20] [µg/mL] | further results
1 | O=C1CCc2ccccc2N1CCCCN1CCN(C2CCCCC2)CC1 | 94 | 35.79 (≈ 96.8 µM) | 0.002 | 105 | 75 | 265 | 48 | 0.0015 | 70 | 81 to 111 | 52 | 83 | 91 | 86 | 99 | 81 | 106 | 0.75 | 14 | 38.29 (≈ 104 µM) | Ratio Ki [18]: 5; Ki [21]: 0.021 µM; CC50 at 48 h [22]: 493 µM; viability at 48 h, 50 µM [23]: 79%
2 | O=c1oc(-c2ccccc2)nn1CCCCN1CCN(C2CCCCC2)CC1 | 57 | 69.25 (≈ 180 µM) | 0.023 | 114 | 48 | 76 | 72 | 0.093 | 76 | 78 to 105 | 143 | 62 | 81 | 75 | 105 | 71 | 72 | 4 | 0.37 | 73.07 (≈ 190 µM) | Ki [21]: 0.035 µM; CC50 at 48 h [22]: 81 µM; viability at 48 h, 50 µM [23]: 46%
3 | O=C1CCc2ccccc2N1CCCCN1CCN(c2ccc(F)cc2)CC1 | 70 | 21.34 (≈ 55.9 µM) | 0.0081 | 86 | 78 | 128 | 54 | 0.021 | 83 | 84 to 121 | 41 | 88 | 127 | 116 | 60 | 77 | 99 | 2.6 | 0.76 | 24.04 (≈ 63 µM) | Ki [21]: 0.016 µM; CC50 at 48 h [22]: 63 µM; viability at 48 h, 50 µM [23]: 70%
